# Source: ChEMBL document CHEMBL1909555, “Synthesis and antimalarial activity of thioetherhydroxyethylsulfonamides, potential aspartyl protease inhibitors, Part 3” (Eur J Med Chem, 2011)
# Tests used:
# [1] = Cytotoxicity against human HepG2 cells after 24 hrs by MTT assay; assay type: cell-based; conditions: read-out: LD50
# Procedure, shortened: (§1)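 Trypsinized cells seeded at 5 × 10³/well and allowed to adhere 18 h. Compounds added at varied concentrations for 24 h. MTT then added for 3 h, formazan dissolved in DMSO, absorbance read at 570 and 630 nm. Viability taken as % of untreated control after background subtraction, and LD50 derived.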
# [2] = test system: Plasmodium falciparum; test: Antimalarial activity against chloroquine resistant, mefloquine sensitive Plasmodium falciparum W2 infected in human erythrocytes by [3H]-hypoxanthine incorporation assay; assay type: functional, organism-based
# [3] = Cytotoxicity against african green monkey BGMK cells after 24 hrs by MTT assay; assay type: cell-based; conditions: chlorocebus aethiops, read-out: LD50; procedure, shortened: as §1
SMILES,CC50 at 24 h [1],IC50 [2],CC50 at 24 h [3]
CC(C)(C)OC(=O)N[C@@H](Cc1ccccc1)[C@H](O)CSc1ccccn1,> 200 µg/mL,31.7 µg/mL,> 200 µg/mL
CC(C)(C)OC(=O)N[C@@H](Cc1ccccc1)[C@H](O)CSc1ncccn1,197 µg/mL,> 50 µg/mL,170 µg/mL
O=[N+]([O-])c1ccc(S(=O)(=O)N[C@@H](Cc2ccccc2)[C@H](O)CSc2ccccn2)cc1,> 200 µg/mL,> 50 µg/mL,> 200 µg/mL
Cc1ccc(S(=O)(=O)N[C@@H](Cc2ccccc2)[C@H](O)CSc2ccccn2)cc1,191 µg/mL,> 50 µg/mL,192 µg/mL
O=[N+]([O-])c1ccc(S(=O)(=O)N[C@@H](Cc2ccccc2)[C@H](O)CSc2ncccn2)cc1,> 200 µg/mL,15 µg/mL,> 200 µg/mL
O=S(=O)(N[C@@H](Cc1ccccc1)[C@H](O)CSc1ncccn1)c1ccc(Br)cc1,101 µg/mL,25 µg/mL,99 µg/mL
